Experimental data taken from ChEMBL document CHEMBL1154610, “Discovery and preclinical evaluation of [4-[[1-(3-fluorophenyl)methyl]-1H-indazol-5-ylamino]-5-methylpyrrolo[2,1-f][1,2,4]triazin-6-yl]carbamic acid, (3S)-3-morpholinylmethyl ester (BMS-599626), a selective and orally efficacious inhibitor of human epidermal growth factor receptor 1 and 2 kinases” (J Med Chem, 2009).

target: Receptor tyrosine-protein kinase erbB-2 (Homo sapiens, UniProt P04626); test: Inhibition of human recombinant HER2 expressed in Sf9 cells by liquid scintillation counting; settings: not given
Sequence (P04626 whole entry): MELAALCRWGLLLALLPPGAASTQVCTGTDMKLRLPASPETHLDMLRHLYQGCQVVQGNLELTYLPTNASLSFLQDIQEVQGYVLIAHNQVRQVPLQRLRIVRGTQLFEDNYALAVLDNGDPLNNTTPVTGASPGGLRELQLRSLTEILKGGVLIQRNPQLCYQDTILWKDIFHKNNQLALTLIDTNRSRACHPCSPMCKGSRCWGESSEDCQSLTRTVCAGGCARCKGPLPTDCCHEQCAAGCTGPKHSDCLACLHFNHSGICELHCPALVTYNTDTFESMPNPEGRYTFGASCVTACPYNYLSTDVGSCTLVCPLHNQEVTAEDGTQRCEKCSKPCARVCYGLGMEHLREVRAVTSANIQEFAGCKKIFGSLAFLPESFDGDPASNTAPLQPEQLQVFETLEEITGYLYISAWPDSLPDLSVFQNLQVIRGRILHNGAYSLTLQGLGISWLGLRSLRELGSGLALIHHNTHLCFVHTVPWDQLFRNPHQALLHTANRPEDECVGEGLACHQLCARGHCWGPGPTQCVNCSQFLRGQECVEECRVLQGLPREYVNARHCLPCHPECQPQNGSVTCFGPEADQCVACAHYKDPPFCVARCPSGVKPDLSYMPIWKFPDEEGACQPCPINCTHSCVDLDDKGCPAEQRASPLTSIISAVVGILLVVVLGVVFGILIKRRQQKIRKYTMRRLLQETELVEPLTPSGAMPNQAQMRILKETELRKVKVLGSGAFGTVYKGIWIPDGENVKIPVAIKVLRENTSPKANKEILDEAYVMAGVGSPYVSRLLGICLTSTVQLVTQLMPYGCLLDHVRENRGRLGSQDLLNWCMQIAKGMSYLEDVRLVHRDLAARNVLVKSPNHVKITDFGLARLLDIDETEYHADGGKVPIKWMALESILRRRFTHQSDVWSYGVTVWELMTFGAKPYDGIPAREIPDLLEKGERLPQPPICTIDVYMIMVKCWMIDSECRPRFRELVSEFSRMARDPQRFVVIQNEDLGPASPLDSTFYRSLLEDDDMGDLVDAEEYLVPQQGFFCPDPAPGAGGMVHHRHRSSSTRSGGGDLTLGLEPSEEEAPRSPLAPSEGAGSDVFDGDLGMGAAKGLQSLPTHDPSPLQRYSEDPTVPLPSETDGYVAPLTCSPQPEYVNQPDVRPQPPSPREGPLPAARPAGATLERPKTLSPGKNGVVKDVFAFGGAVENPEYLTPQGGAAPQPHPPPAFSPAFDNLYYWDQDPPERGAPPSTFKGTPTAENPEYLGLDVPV

Row | SMILES | IC50 [µM]
1 | CCC1=C2C(Nc3ccc4c(cnn4Cc4ccccc4)c3)=NC=NC2N=C1NC(=O)OCCn1ccnc1 (stereo not given) | 0.044
2 | CCC1=C2C(Nc3ccc4c(cnn4Cc4ccccc4)c3)=NC=NC2N=C1NC(=O)OCC1CCCNC1 (stereo not given) | 0.029
3 | CCC1=C2C(Nc3ccc4c(cnn4Cc4ccccc4)c3)=NC=NC2N=C1NC(=O)OCC1CCNCC1 (stereo not given) | 0.023
4 | CCC1=C2C(Nc3ccc4c(cnn4Cc4ccccc4)c3)=NC=NC2N=C1NC(=O)OCC1CCCCN1 (stereo not given) | 0.03
5 | CCC1=C2C(Nc3ccc4c(cnn4Cc4cccc(F)c4)c3)=NC=NC2N=C1NC(=O)OC[C@@H]1COCCN1 (stereo not given in full) | 0.022

tested on: A2780; test: Antiproliferative activity against human A2780 cells after 72 hrs by MTT assay; type: functional, cell-based; settings: A2780, 72 h
In short: (§1)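 Cell proliferation IC50 reported as the mean of three independent determinations. BT474 is a breast line (HER2+++/HER1+); A2780 serves as a HER-independent control.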

Row | SMILES | IC50 [µM]
6 | CCC1=C2C(Nc3ccc4c(cnn4Cc4ccccc4)c3)=NC=NC2N=C1NC(=O)OCCn1ccnc1 (stereo not given) | > 5
7 | CCC1=C2C(Nc3ccc4c(cnn4Cc4ccccc4)c3)=NC=NC2N=C1NC(=O)OCC1CCCNC1 (stereo not given) | 3.9
8 | CCC1=C2C(Nc3ccc4c(cnn4Cc4ccccc4)c3)=NC=NC2N=C1NC(=O)OCC1CCCCN1 (stereo not given) | 4.75
9 | CCC1=C2C(Nc3ccc4c(cnn4Cc4cccc(F)c4)c3)=NC=NC2N=C1NC(=O)OC[C@@H]1COCCN1 (stereo not given in full) | 8.07

target: Epidermal growth factor receptor (Homo sapiens, UniProt P00533); test: Inhibition of human recombinant HER1 expressed in Sf9 cells by liquid scintillation counting; settings: not given
Sequence (P00533 whole entry): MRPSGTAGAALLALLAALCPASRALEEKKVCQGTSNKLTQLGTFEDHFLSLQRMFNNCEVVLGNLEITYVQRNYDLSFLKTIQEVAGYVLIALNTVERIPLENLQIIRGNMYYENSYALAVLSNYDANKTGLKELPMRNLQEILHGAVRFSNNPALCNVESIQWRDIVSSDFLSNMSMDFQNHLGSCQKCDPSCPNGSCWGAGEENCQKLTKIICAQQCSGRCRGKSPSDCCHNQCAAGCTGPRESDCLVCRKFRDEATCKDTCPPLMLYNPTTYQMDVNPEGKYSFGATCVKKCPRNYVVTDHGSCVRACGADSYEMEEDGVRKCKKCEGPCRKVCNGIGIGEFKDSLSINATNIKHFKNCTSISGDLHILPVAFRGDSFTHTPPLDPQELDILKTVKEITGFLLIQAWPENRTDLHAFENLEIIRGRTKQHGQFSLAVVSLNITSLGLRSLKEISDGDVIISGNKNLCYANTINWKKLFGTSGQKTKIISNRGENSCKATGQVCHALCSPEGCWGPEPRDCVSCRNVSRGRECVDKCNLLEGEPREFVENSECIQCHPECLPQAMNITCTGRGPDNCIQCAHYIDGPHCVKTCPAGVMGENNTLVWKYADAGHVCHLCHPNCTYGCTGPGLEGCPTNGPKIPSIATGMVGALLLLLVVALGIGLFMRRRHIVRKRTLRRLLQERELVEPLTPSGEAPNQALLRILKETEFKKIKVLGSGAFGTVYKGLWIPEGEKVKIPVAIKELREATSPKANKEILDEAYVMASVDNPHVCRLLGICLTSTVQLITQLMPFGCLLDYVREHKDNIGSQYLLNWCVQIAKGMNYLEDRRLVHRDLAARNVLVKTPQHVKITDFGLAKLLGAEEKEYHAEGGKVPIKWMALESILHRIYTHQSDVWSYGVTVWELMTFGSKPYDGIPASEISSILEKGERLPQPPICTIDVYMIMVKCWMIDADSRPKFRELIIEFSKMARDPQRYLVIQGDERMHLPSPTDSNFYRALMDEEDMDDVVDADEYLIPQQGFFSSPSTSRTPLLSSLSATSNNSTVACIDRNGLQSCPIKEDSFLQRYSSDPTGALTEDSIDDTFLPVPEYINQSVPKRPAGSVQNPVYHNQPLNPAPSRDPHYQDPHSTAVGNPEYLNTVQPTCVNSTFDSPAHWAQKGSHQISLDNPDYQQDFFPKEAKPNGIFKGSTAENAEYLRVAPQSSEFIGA

Row | SMILES | IC50 [µM]
10 | CCC1=C2C(Nc3ccc4c(cnn4Cc4ccccc4)c3)=NC=NC2N=C1NC(=O)OCCn1ccnc1 (stereo not given) | 0.04
11 | CCC1=C2C(Nc3ccc4c(cnn4Cc4ccccc4)c3)=NC=NC2N=C1NC(=O)OCC1CCCNC1 (stereo not given) | 0.038
12 | CCC1=C2C(Nc3ccc4c(cnn4Cc4ccccc4)c3)=NC=NC2N=C1NC(=O)OCC1CCNCC1 (stereo not given) | 0.03
13 | CCC1=C2C(Nc3ccc4c(cnn4Cc4ccccc4)c3)=NC=NC2N=C1NC(=O)OCC1CCCCN1 (stereo not given) | 0.045
14 | CCC1=C2C(Nc3ccc4c(cnn4Cc4cccc(F)c4)c3)=NC=NC2N=C1NC(=O)OC[C@@H]1COCCN1 (stereo not given in full) | 0.023

tested on: not listed separately; test: Metabolic stability in mouse liver microsomes assessed per mg of protein at 10 uM after 10 mins; type: ADME, Microsome; settings: not given
In short: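 Mouse liver microsomes incubated with compound at 10 µM for 10 min; metabolic rate expressed as nmol/min/mg protein.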

Row | SMILES | Stability [nmol/min]
15 | CCC1=C2C(Nc3ccc4c(cnn4Cc4cccc(F)c4)c3)=NC=NC2N=C1NC(=O)OC[C@@H]1COCCN1 (stereo not given in full) | 0.01

tested on: not listed separately; test: Antiproliferative activity against mouse SAL2 cells after 72 hrs by MTT assay; type: functional, cell-based; settings: SAL2, 72 h

Row | SMILES | IC50 [µM]
16 | CCC1=C2C(Nc3ccc4c(cnn4Cc4ccccc4)c3)=NC=NC2N=C1NC(=O)OCCn1ccnc1 (stereo not given) | 0.46
17 | CCC1=C2C(Nc3ccc4c(cnn4Cc4ccccc4)c3)=NC=NC2N=C1NC(=O)OCC1CCCNC1 (stereo not given) | 0.48
18 | CCC1=C2C(Nc3ccc4c(cnn4Cc4ccccc4)c3)=NC=NC2N=C1NC(=O)OCC1CCNCC1 (stereo not given) | 0.13
19 | CCC1=C2C(Nc3ccc4c(cnn4Cc4ccccc4)c3)=NC=NC2N=C1NC(=O)OCC1CCCCN1 (stereo not given) | 0.25
20 | CCC1=C2C(Nc3ccc4c(cnn4Cc4cccc(F)c4)c3)=NC=NC2N=C1NC(=O)OC[C@@H]1COCCN1 (stereo not given in full) | 0.23

tested on: Mus musculus; test: Plasma concentration in BALB/c mouse at 50 mg/kg, po; type: ADME, organism-based; parameters: dose 50 mg/kg, route oral; settings: in vivo
In short: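 Compound given orally at 50 mg/kg as a solution in PEG400/Tween80/water (40:10:50) to three Balb/C mice. Plasma sampled over 4 h after dosing; AUC(0-4h), Cmax and 4 h concentration reported.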

Row | SMILES | concentration [nM]
21 | CCC1=C2C(Nc3ccc4c(cnn4Cc4ccccc4)c3)=NC=NC2N=C1NC(=O)OCCn1ccnc1 (stereo not given) | 9900
22 | CCC1=C2C(Nc3ccc4c(cnn4Cc4ccccc4)c3)=NC=NC2N=C1NC(=O)OCC1CCCNC1 (stereo not given) | 1200
23 | CCC1=C2C(Nc3ccc4c(cnn4Cc4ccccc4)c3)=NC=NC2N=C1NC(=O)OCC1CCNCC1 (stereo not given) | 260
24 | CCC1=C2C(Nc3ccc4c(cnn4Cc4ccccc4)c3)=NC=NC2N=C1NC(=O)OCC1CCCCN1 (stereo not given) | 2300
25 | CCC1=C2C(Nc3ccc4c(cnn4Cc4cccc(F)c4)c3)=NC=NC2N=C1NC(=O)OC[C@@H]1COCCN1 (stereo not given in full) | 5100

tested on: not listed separately; test: Cmax in BALB/c mouse at 50 mg/kg, po; type: ADME, organism-based; parameters: dose 50 mg/kg, route oral; settings: in vivo

Row | SMILES | Cmax [nM]
26 | CCC1=C2C(Nc3ccc4c(cnn4Cc4ccccc4)c3)=NC=NC2N=C1NC(=O)OCCn1ccnc1 (stereo not given) | 9900
27 | CCC1=C2C(Nc3ccc4c(cnn4Cc4ccccc4)c3)=NC=NC2N=C1NC(=O)OCC1CCCNC1 (stereo not given) | 1200
28 | CCC1=C2C(Nc3ccc4c(cnn4Cc4ccccc4)c3)=NC=NC2N=C1NC(=O)OCC1CCNCC1 (stereo not given) | 450
29 | CCC1=C2C(Nc3ccc4c(cnn4Cc4ccccc4)c3)=NC=NC2N=C1NC(=O)OCC1CCCCN1 (stereo not given) | 2300
30 | CCC1=C2C(Nc3ccc4c(cnn4Cc4cccc(F)c4)c3)=NC=NC2N=C1NC(=O)OC[C@@H]1COCCN1 (stereo not given in full) | 5100

tested on: BT-474; test: Antiproliferative activity against human BT474 cells after 72 hrs by MTT assay; type: functional, cell-based; settings: BT-474, 72 h; in short: as §1

Row | SMILES | IC50 [µM]
31 | CCC1=C2C(Nc3ccc4c(cnn4Cc4ccccc4)c3)=NC=NC2N=C1NC(=O)OCCn1ccnc1 (stereo not given) | 0.86
32 | CCC1=C2C(Nc3ccc4c(cnn4Cc4ccccc4)c3)=NC=NC2N=C1NC(=O)OCC1CCCNC1 (stereo not given) | 0.31
33 | CCC1=C2C(Nc3ccc4c(cnn4Cc4ccccc4)c3)=NC=NC2N=C1NC(=O)OCC1CCNCC1 (stereo not given) | 0.09
34 | CCC1=C2C(Nc3ccc4c(cnn4Cc4ccccc4)c3)=NC=NC2N=C1NC(=O)OCC1CCCCN1 (stereo not given) | 0.47
35 | CCC1=C2C(Nc3ccc4c(cnn4Cc4cccc(F)c4)c3)=NC=NC2N=C1NC(=O)OC[C@@H]1COCCN1 (stereo not given in full) | 0.19

tested on: not listed separately; test: AUC (0 to 4 hrs) in BALB/c mouse at 50 mg/kg, po; type: ADME, organism-based; parameters: time < 4 hr, dose 50 mg/kg, route oral; settings: plasma

Row | SMILES | AUC(0-t) at 4 h [µM·h]
36 | CCC1=C2C(Nc3ccc4c(cnn4Cc4ccccc4)c3)=NC=NC2N=C1NC(=O)OCCn1ccnc1 (stereo not given) | 36
37 | CCC1=C2C(Nc3ccc4c(cnn4Cc4ccccc4)c3)=NC=NC2N=C1NC(=O)OCC1CCCNC1 (stereo not given) | 3.6
38 | CCC1=C2C(Nc3ccc4c(cnn4Cc4ccccc4)c3)=NC=NC2N=C1NC(=O)OCC1CCNCC1 (stereo not given) | 1.3
39 | CCC1=C2C(Nc3ccc4c(cnn4Cc4ccccc4)c3)=NC=NC2N=C1NC(=O)OCC1CCCCN1 (stereo not given) | 7.2
40 | CCC1=C2C(Nc3ccc4c(cnn4Cc4cccc(F)c4)c3)=NC=NC2N=C1NC(=O)OC[C@@H]1COCCN1 (stereo not given in full) | 16.2

tested on: NCI-N87; test: Antiproliferative activity against human NCI-N87 cells after 72 hrs by MTT assay; type: functional, cell-based; settings: NCI-N87, 72 h

Row | SMILES | IC50 [µM]
41 | CCC1=C2C(Nc3ccc4c(cnn4Cc4ccccc4)c3)=NC=NC2N=C1NC(=O)OCCn1ccnc1 (stereo not given) | 0.98
42 | CCC1=C2C(Nc3ccc4c(cnn4Cc4ccccc4)c3)=NC=NC2N=C1NC(=O)OCC1CCCNC1 (stereo not given) | 0.32
43 | CCC1=C2C(Nc3ccc4c(cnn4Cc4ccccc4)c3)=NC=NC2N=C1NC(=O)OCC1CCNCC1 (stereo not given) | 0.17
44 | CCC1=C2C(Nc3ccc4c(cnn4Cc4ccccc4)c3)=NC=NC2N=C1NC(=O)OCC1CCCCN1 (stereo not given) | 0.43
45 | CCC1=C2C(Nc3ccc4c(cnn4Cc4cccc(F)c4)c3)=NC=NC2N=C1NC(=O)OC[C@@H]1COCCN1 (stereo not given in full) | 0.34
